Screening results deposited in PubChem BioAssay by several laboratories.
An excerpt weighted towards active compounds, which were near 1.6% of everything screened.
Apaf1 inhib: inhibitors of human Apaf-1 apoptosome. inhibition, % at 20 µM. O14727. 0.71% of 330,000 active. reconstituted apoptosome caspase-3 activity, DEVD-Rh110 fluorescence; active means inhibition of at least 40% at 20 µM;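 further: plate controls were DMSO wells for no effect and DEVD-CHO caspase inhibitor wells for full effect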
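System – cell-free apoptosome with Apaf-1, procaspase-3 and caspase-9 · Buffer or medium – pH 7.5 Hepes buffer with CHAPS, BSA, DTT · Also added – cytochrome c with DEVD-Rh110 · Times – 30 min compound preincubation, 50 min activation, room temperature · Technique – Rh110 fluorescence intensity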
RAD54 inh: RAD54 (human) branch migration inhibition | RAD54 Holliday junction branch migration, FAM/BHQ fluorescence | inhibition, % at 10.4 µM | Q92698 | 0.14% of 360,000 active;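 active means mean normalized replicate activity at least 40 and at least half of replicates scoring 40 or more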;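 further: 0% = median of neutral control wells and 100% = median of positive control wells; inhibitors cause a drop in the FAM fluorescence signal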
Target sequence (Q92698 whole entry, looked up): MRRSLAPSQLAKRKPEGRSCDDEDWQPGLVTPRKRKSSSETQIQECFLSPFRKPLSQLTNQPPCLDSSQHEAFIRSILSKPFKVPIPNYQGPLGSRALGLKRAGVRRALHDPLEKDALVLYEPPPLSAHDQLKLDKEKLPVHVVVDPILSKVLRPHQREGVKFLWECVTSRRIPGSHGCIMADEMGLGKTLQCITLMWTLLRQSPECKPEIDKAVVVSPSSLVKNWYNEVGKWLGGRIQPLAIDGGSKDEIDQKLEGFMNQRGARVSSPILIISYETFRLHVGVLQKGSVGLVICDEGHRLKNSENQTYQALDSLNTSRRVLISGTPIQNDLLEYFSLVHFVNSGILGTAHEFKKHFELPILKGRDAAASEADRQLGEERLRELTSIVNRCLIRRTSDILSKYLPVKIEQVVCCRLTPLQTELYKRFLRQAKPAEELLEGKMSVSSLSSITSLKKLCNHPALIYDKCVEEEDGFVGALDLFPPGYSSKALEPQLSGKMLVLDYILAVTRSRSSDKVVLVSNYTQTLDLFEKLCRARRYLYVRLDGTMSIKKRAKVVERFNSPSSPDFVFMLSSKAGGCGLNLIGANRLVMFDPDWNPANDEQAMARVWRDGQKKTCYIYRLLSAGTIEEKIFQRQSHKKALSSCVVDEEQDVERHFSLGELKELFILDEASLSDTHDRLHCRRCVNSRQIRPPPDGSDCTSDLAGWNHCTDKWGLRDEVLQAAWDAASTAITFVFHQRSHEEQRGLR
RAD52 anneal inh: inhibitors of human RAD52 DNA annealing; P43351; recombinant RAD52 DNA annealing, FRET fluorescence; inhibition, % at 18.7 µM; 0.46% of 360,000 active; AID 651710;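 active means every replicate showing at least 50% inhibition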
DNA FID counter: counter-screen for HCV NS3 helicase inhibitors: DNA intercalator displacement; DNA fluorescent intercalator displacement, fluorescence; inhibition, % at 7.9 µM; 0.17% of 290,000 active; in the data active means inhibition above about 37%;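 further: 0% = vehicle and 100% = reference compound; higher means more ethidium bromide displaced from hairpin DNA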
Neddylation inh: cullin neddylation inhibition. P61081+Q13564. TR-FRET cullin neddylation, biochemical. calls only at 25 µM. 0.58% of 360,000 active. AID 651699; in the data active means inhibition above about 36%
UBC13 inh: blocks human UBC13 polyubiquitin chain formation; 0.47% of 330,000 active; TR-FRET; AID 485273; inhibition, % at 20 µM; in the data active means inhibition above about 45%, passing the limit was not always enough
* = called active by the depositor; i = inactive; · = no result shown; + = active, no number; ! = repeats disagree.

SMILES | Apaf1 inhib | RAD54 inh | RAD52 anneal inh | DNA FID counter | Neddylation inh | UBC13 inh
CCn1c2ccccc2c2cc(CN3CCN(S(C)(=O)=O)CC3)ccc21 | 14 | -2 | · | -7 | i | 44
C#CCOCCOCCOCCNc1nc(N2CCN(C(=O)Cn3cc(CCCCN)nn3)CC2)nc(N2CCN(C(=O)[C@H]([C@@H](C)CC)n3cc(CCCN=C(N)N)nn3)CC2)n1 | 21 | -9 | 19 | · | i | 27
COc1ccc2c3c([nH]c2c1)[C@@H](CO)NCC31CCN(C(=O)Nc2ccccc2F)CC1 | · | · | 68* | · | · | ·
O=C(C[C@H]1C[C@H]2c3cc(NC(=O)Cc4ccncc4)ccc3O[C@H]2[C@H](CO)O1)NCc1ccc2c(c1)OCO2 | · | 2 | -8 | · | · | ·
C[C@@H]1CN([C@H](C)CO)C(=O)c2cc(C#Cc3ccccc3F)cnc2O[C@H]1CN(C)C(=O)C1CCOCC1 | · | 8 | 14 | · | · | ·
c1ccc2c(c1)OC(CCCN1CCCCC1)c1ccccc1S2 (stereo not given) | 19 | 14 | · | 38* | i | 27
Cc1ccccc1S(=O)(=O)N1CCCCN2[C@H](C1)[C@@H](c1ccc(C#CCN(C)C)cc1)[C@@H]2CO | · | -5 | 60* | · | · | ·
O=C(OCc1cc(=O)n2ccsc2n1)c1ccccc1NCCO | -3 | -6 | -12 | · | + | -3
COCCNC(=O)/C(C#N)=C/c1c(N2CCN(c3ccc(OC)cc3)CC2)nc2c(C)cccn2c1=O | 18 | -6 | -3 | -33 | i | 2
COc1cc(/C=C2/C(=O)N(c3ccccc3)N=C2C)ccc1OS(=O)(=O)c1ccccc1 | 95* | · | · | -9 | · | -46
CCOC(=O)C1=C(C)N=c2s/c(=C/c3ccc(OCC(=O)O)c(OC)c3)c(=O)n2C1c1ccc(Cl)cc1 (stereo not given) | 10 | · | -347 | · | + | -39
O=C(N/N=C/C=C/c1ccccc1[N+](=O)[O-])c1cccs1 | 3 | 11 | -10 | 1 | i | -2
COc1ccc(NC(=O)CCCCCN2C(=O)c3cccc([N+](=O)[O-])c3C2=O)c(OC)c1 | 41* | 3 | -22 | -20 | i | -1
COc1ccc2c3c(n(C)c2c1)[C@H](CO)NCC31CN(CC2CCOCC2)C1 | · | · | 76* | · | · | ·
CCc1ccccc1N(CC(=O)NCc1ccco1)C(=O)c1snc(C(N)=O)c1N | 3 | 0 | · | -20 | + | 12
O=C(Nc1ccc(NC(=O)c2ccc(S(=O)(=O)c3ccccc3)cc2)cc1)c1ccccc1 | -21 | -1 | -5 | 46* | i | -24
CC1=NN(c2ccccc2)C(=O)/C1=C\c1cc(C)n(-c2ccccc2)c1C | 28 | · | -57 | -1 | i | -29
Cc1ccccc1CN(C)C[C@H]1OCc2cn(nn2)CCCC(=O)N([C@H](C)CO)C[C@@H]1C | · | 9 | 5 | · | · | ·
CCOc1cc(CNC2CCCC2)cc(Cl)c1OCc1ccccc1 | 14 | 8 | · | 39* | i | 38
O=C(Nc1ccc(C2=NCCN2)cc1)c1ccc(Cl)c(C(=O)Nc2ccc(C3=NCCN3)cc2)c1 | 32 | · | · | 49* | · | 106*
CN1CCN(c2nc(-c3ccc(Cl)cc3Cl)nc3ccccc23)CC1 | 6 | 4 | -2 | 5 | i | 4
O=C(c1ccccc1)N1CC2(C1)[C@@H](c1ccccc1)[C@@H](CO)N2C(=O)CC1CC1 | · | · | -17 | · | · | ·
CCN1/C(=C/c2ccc3cc(C)ccc3[n+]2CC)Sc2ccccc21 | 37 | · | i | 0 | i | i
Cc1ccccc1S(=O)(=O)N(C)C[C@@H]1OCc2cn(nn2)CCCC(=O)N([C@@H](C)CO)C[C@@H]1C | · | -3 | 0 | · | · | ·
COCC1=C2[C@@H](CCc3ccccc3)OB(O)C[C@@H]2n2c(=O)n(-c3ccccc3)c(=O)n2C1 | · | · | -4 | · | · | ·
SMILES | Apaf1 inhib | RAD54 inh | RAD52 anneal inh | DNA FID counter | Neddylation inh | UBC13 inh
O=C(C[C@@H]1CC[C@@H](NS(=O)(=O)c2ccc(F)cc2)[C@@H](CO)O1)NCc1ccccc1F | · | · | -4 | · | · | ·
Fc1ccc(-c2ccc(C3[C@@H]4CN(Cc5cccc(F)c5)C[C@H]3N4)cc2)cc1 (stereo not given in full) | · | · | 94*! | · | · | ·
CCOC(=O)C1=C(C)NC(C)=C(C(=O)OCC)C1C(=O)OCC(=O)NC(C)c1ccccc1 (stereo not given) | 5 | -8 | -12 | · | + | 8
O=C(NCC[C@H]1CC[C@@H](NC(=O)C2CC2)[C@H](CO)O1)c1cc(Cl)cc(Cl)c1 | · | -8 | -6 | · | · | ·
Nc1cc(S(=O)(=O)O)cc2ccc(S(=O)(=O)O)cc12 | · | -6 | -27 | · | + | ·
C[C@@H]1CN([C@H](C)CO)C(=O)Cc2cc(NC(=O)Cc3ccccc3)ccc2O[C@@H]1CN(C)Cc1ccncc1 | · | 2 | 0 | · | · | ·
COc1ccc(NC(=O)Nc2ccc3c(c2)CC(=O)N([C@H](C)CO)C[C@H](C)[C@@H](CN(C)Cc2ccc(Oc4ccccc4)cc2)O3)cc1 | · | -1 | 67* | · | · | ·
CC(=O)OC[C@H]1O[C@@H](Oc2cc(O)cc3oc(-c4ccc(O)cc4)cc(=O)c23)[C@H](O[C@@H]2O[C@@H](C)[C@H](O)[C@@H](O)[C@H]2O)[C@@H](O)[C@@H]1O | 10 | 6 | -9 | · | + | 0
C[C@@H]1CN([C@@H](C)CO)C(=O)c2cc(NC(=O)C3CC3)ccc2O[C@H]1CN(C)S(=O)(=O)c1cn(C)cn1 | · | -1 | 6 | · | · | ·
COc1ccc(C(CNC(=O)c2oc3ccc(Br)cc3c2C)N2CCCCC2)cc1 (stereo not given) | 17 | -8 | -17 | -2 | i | 15
